Activity calls are given as the source filed them. The rule behind the calls is not given here.
How the values were obtained:
[1] = biological target: Histone deacetylase 1 (Homo sapiens, UniProt Q13547); experiment: Inhibition of HDAC1 (unknown origin) using Fluor de Lys substrate by fluorescence assay relative to control; settings: read-out: IC50
[2] = biological target: Histone deacetylase 3 (Homo sapiens, UniProt O15379); experiment: Inhibition of HDAC3 (unknown origin) using Fluor de Lys substrate by fluorescence assay relative to control
In short: (§1)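 Recombinant HDAC isoform assays run by a contract lab. Compounds in DMSO, 10-dose IC50 mode, 3-fold serial dilution from 50 μM. Duplicate runs; IC50 from curve fitting.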

[3] = biological target: Histone deacetylase 8 (Homo sapiens, UniProt Q9BY41); experiment: Inhibition of HDAC8 (unknown origin) using Fluor de Lys substrate by fluorescence assay relative to control; in short: as §1
[4] = biological target: Histone deacetylase 4 (Homo sapiens) (UniProt P56524); experiment: Inhibition of HDAC4 (unknown origin) using Fluor de Lys substrate by fluorescence assay relative to control; in short: as §1
[5] = biological target: Polyamine deacetylase HDAC10 (Homo sapiens, UniProt Q969S8); experiment: Inhibition of HDAC10 (unknown origin) using Fluor de Lys substrate by fluorescence assay relative to control; in short: as §1
[6] = tested on: HCT-116; experiment: Antiproliferative activity against human HCT116 assessed as reduction in cell viability measured after 72 hrs using alamar blue based fluorescence method; type: functional; settings: HCT-116, 72 h
In short: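 HCT116 and MCF-7 grown in McCoy's 5A with 10% FBS and penicillin/streptomycin at 37 °C, 5% CO2. Cells plated in 96-well format and exposed to drug for 72 h. Alamar blue (1 mM solution) added, incubated 5–6 h, fluorescence read at 530/590 nm.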

[7] = species on record: Homo sapiens; experiment: Selectivity index, ratio of IC50 of HDCA8 (unknown origin) to IC50 of HDCA1 (unknown origin)
[8] = tested on: HL-60; experiment: Potency index, ratio of IC50 of chidamide to IC50 of test compound against human HL60 cells; type: functional
[9] = tested on: HCT-116; experiment: Potency index, ratio of IC50 of chidamide to IC50 of test compound against human HCT116 cells; type: functional
[10] = biological target: Class 1 histone deacetylase (Homo sapiens) (UniProt Q13547+O15379+Q92769+Q9BY41); experiment: Inhibition of class I HDAC in human MCF7 cells assessed as increase in cellular histone H3 acetylation levels incubated for 24 hrs by Western blot; type: cell-based
In short: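 MCF-7 cells (1×10^6) seeded overnight, treated 24 h at 0.25, 2.5 or 25 μM. Lysed with protease inhibitor (EDTA-free); 30 µg total protein run on SDS-PAGE, blotted to nitrocellulose, probed for acetyl-H3, ECL detection.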

[11] = tested on: K562; experiment: Growth inhibition of human K562 cells assessed as cell growth inhibition at 10 uM incubated for 48 hrs by sulforhodamine B assay; type: functional; settings: K562, 48 h, read-out: GI
[12] = tested on: EKVX; experiment: Growth inhibition of human EKVX cells assessed as cell growth inhibition at 10 uM incubated for 48 hrs by sulforhodamine B assay; type: functional; settings: read-out: GI
[13] = tested on: HOP-62; experiment: Growth inhibition of human HOP62 cells assessed as cell growth inhibition at 10 uM incubated for 48 hrs by sulforhodamine B assay; type: functional; settings: HOP-62, 48 h, read-out: GI
[14] = tested on: HOP-92; experiment: Growth inhibition of human HOP92 cells assessed as cell growth inhibition at 10 uM incubated for 48 hrs by sulforhodamine B assay; type: functional; settings: HOP-92, 48 h, read-out: GI
[15] = tested on: NCI-H226; experiment: Growth inhibition of human NCI-H226 assessed as cell growth inhibition at 10 uM incubated for 48 hrs by sulforhodamine B assay; type: functional; settings: NCI-H226, 48 h, read-out: GI
[16] = tested on: COLO 205; experiment: Growth inhibition of human COLO205 cells assessed as cell growth inhibition at 10 uM incubated for 48 hrs by sulforhodamine B assay; type: functional; settings: COLO 205, 48 h, read-out: GI
[17] = tested on: HT-29; experiment: Growth inhibition of human HT-29 cells assessed as cell growth inhibition at 10 uM incubated for 48 hrs by sulforhodamine B assay; type: functional; settings: HT-29, 48 h, read-out: GI
[18] = tested on: SW-620; experiment: Growth inhibition of human SW620 cells assessed as cell growth inhibition at 10 uM incubated for 48 hrs by sulforhodamine B assay; type: functional; settings: SW-620, 48 h, read-out: GI
[19] = tested on: TK-10; experiment: Growth inhibition of human TK10 cells assessed as cell growth inhibition at 10 uM incubated for 48 hrs by sulforhodamine B assay; type: functional; settings: TK-10, 48 h, read-out: GI
[20] = tested on: A498; experiment: Growth inhibition of human A498 cells assessed as cell growth inhibition at 10 uM incubated for 48 hrs by sulforhodamine B assay; type: functional; settings: A498, 48 h, read-out: GI
[21] = tested on: 786-0; experiment: Growth inhibition of human 786-0 cells assessed as cell growth inhibition at 10 uM incubated for 48 hrs by sulforhodamine B assay; type: functional; settings: 786-0, 48 h, read-out: GI
[22] = tested on: SF-295; experiment: Growth inhibition of human SF295 cells assessed as cell growth inhibition at 10 uM incubated for 48 hrs by sulforhodamine B assay; type: functional; settings: SF-295, 48 h, read-out: GI
[23] = tested on: SNB-75; experiment: Growth inhibition of human SNB75 cells assessed as cell growth inhibition at 10 uM incubated for 48 hrs by sulforhodamine B assay; type: functional; settings: SNB-75, 48 h, read-out: GI
[24] = tested on: OVCAR-3; experiment: Growth inhibition of human OVCAR3 cells assessed as cell growth inhibition at 10 uM incubated for 48 hrs by sulforhodamine B assay; type: functional; settings: OVCAR-3, 48 h, read-out: GI
[25] = tested on: NCI/ADR-RES; experiment: Growth inhibition of human NCI/ADR-RES cells assessed as cell growth inhibition at 10 uM incubated for 48 hrs by sulforhodamine B assay; type: functional; settings: read-out: GI
[26] = tested on: SK-OV-3; experiment: Growth inhibition of human SKOV3 cells assessed as cell growth inhibition at 10 uM incubated for 48 hrs by sulforhodamine B assay; type: functional; settings: SK-OV-3, 48 h, read-out: GI
[27] = tested on: MDA-MB-468; experiment: Growth inhibition of human MDA-MB-468 cells assessed as cell growth inhibition at 10 uM incubated for 48 hrs by sulforhodamine B assay; type: functional; settings: MDA-MB-468, 48 h, read-out: GI
[28] = Metabolic stability in dog liver microsomes assessed as internal clearance at 1 uM preincubated for 10 mins followed by NADPH addition measured upto 60 mins by LC-MS/MS analysis; type: ADME, Canis lupus familiaris, Microsome; settings: read-out: CLH
In short: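 Liver microsomes from male SD rat, dog or human at 0.5 mg/mL in 100 mM potassium phosphate pH 7.4 with 1 μM compound. Prewarmed 37 °C 10 min, started with 1 mM NADPH. Stopped at 0, 5, 10, 20, 40, 60 min with cold methanol containing glibenclamide internal standard; supernatant by LC–MS/MS; T1/2 and CLint derived.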

[29] = Terminal half life in Sprague-Dawley rat at 10 mg/kg, po by LC-MS/MS analysis; type: ADME, organism-based; settings: in vivo, read-out: beta t1/2 (converted)
In short: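 Male SD rats (199-214 g), three per route, single dose 1 mg/kg iv or 10 mg/kg po. Jugular blood (~200 μL) into heparinized tubes at set times; plasma by centrifugation, protein precipitation with acetonitrile containing verapamil and glibenclamide; drug measured by LC-MS/MS.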

Histone deacetylase 3, sequence (O15379 whole entry, canonical isoform): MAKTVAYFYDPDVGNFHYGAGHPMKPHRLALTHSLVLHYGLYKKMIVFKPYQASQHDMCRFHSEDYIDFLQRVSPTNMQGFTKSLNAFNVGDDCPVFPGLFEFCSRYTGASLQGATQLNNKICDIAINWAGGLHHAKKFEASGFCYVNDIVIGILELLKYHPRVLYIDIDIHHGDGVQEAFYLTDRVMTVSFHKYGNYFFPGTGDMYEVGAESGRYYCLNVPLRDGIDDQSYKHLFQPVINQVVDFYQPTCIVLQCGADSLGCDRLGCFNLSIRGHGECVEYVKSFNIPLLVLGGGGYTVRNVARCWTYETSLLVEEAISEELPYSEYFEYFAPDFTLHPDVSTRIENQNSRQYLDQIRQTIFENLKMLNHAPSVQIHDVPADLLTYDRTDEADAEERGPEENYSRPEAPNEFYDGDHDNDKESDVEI
Class 1 histone deacetylase (Homo sapiens), sequence (O15379 whole entry, looked up): as the sequence (O15379 whole entry, canonical isoform) above
Class 1 histone deacetylase (Homo sapiens), sequence (Q13547 whole entry, looked up): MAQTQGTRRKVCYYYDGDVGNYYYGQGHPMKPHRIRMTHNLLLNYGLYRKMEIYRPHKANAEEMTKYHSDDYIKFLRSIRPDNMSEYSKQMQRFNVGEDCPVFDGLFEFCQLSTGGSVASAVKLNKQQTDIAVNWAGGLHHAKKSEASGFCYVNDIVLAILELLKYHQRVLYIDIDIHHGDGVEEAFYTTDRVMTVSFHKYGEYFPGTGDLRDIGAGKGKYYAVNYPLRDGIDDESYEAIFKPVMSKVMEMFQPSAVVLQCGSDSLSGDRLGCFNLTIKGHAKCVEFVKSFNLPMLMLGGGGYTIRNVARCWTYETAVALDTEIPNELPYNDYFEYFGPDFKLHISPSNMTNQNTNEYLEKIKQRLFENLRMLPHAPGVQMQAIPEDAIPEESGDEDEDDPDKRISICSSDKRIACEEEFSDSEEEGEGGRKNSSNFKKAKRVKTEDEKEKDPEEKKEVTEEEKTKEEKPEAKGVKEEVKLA
Class 1 histone deacetylase (Homo sapiens), sequence (Q92769 whole entry, looked up): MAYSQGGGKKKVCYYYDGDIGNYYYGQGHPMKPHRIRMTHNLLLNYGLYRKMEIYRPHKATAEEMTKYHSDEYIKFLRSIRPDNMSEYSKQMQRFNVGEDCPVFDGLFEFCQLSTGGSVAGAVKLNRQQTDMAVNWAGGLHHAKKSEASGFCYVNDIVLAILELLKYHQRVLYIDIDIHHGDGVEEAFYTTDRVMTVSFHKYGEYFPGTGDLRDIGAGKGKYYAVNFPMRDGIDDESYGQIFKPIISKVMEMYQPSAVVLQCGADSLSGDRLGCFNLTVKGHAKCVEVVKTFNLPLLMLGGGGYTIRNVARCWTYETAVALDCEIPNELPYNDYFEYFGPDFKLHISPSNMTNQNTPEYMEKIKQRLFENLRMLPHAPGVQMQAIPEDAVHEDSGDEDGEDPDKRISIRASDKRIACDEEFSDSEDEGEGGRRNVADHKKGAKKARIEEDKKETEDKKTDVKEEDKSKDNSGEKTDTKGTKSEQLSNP
Class 1 histone deacetylase (Homo sapiens), sequence (Q9BY41 whole entry, looked up): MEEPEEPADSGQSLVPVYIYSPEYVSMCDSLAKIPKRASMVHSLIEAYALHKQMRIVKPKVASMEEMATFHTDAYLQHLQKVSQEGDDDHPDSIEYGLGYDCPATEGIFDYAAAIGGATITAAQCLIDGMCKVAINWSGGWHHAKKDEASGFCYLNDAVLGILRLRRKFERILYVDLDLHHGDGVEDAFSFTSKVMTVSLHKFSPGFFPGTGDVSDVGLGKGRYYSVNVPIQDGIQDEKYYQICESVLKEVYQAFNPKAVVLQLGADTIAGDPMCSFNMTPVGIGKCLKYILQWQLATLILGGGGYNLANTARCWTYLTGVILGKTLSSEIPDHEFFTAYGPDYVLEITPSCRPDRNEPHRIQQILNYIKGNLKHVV
Polyamine deacetylase HDAC10, sequence (Q969S8 whole entry): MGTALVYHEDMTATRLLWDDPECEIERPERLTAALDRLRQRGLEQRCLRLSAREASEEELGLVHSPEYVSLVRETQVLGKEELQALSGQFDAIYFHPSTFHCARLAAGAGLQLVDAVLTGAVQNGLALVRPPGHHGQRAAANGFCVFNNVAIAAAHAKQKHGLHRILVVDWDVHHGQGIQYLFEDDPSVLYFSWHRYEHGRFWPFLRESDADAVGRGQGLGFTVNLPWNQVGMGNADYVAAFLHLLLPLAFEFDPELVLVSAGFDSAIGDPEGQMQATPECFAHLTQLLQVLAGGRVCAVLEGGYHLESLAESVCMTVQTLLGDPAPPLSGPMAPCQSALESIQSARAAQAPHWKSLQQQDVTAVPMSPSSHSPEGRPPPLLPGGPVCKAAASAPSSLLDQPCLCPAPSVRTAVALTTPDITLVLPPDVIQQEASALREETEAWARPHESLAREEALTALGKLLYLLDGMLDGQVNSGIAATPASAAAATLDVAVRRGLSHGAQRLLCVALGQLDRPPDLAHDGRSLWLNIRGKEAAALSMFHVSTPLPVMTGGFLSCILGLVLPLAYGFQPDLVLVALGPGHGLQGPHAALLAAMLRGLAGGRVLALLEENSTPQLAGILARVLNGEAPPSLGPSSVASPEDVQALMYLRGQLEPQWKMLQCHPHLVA
Histone deacetylase 1, sequence (Q13547 whole entry): as the sequence (Q13547 whole entry, looked up) above
Histone deacetylase 4 (Homo sapiens), sequence (P56524 whole entry): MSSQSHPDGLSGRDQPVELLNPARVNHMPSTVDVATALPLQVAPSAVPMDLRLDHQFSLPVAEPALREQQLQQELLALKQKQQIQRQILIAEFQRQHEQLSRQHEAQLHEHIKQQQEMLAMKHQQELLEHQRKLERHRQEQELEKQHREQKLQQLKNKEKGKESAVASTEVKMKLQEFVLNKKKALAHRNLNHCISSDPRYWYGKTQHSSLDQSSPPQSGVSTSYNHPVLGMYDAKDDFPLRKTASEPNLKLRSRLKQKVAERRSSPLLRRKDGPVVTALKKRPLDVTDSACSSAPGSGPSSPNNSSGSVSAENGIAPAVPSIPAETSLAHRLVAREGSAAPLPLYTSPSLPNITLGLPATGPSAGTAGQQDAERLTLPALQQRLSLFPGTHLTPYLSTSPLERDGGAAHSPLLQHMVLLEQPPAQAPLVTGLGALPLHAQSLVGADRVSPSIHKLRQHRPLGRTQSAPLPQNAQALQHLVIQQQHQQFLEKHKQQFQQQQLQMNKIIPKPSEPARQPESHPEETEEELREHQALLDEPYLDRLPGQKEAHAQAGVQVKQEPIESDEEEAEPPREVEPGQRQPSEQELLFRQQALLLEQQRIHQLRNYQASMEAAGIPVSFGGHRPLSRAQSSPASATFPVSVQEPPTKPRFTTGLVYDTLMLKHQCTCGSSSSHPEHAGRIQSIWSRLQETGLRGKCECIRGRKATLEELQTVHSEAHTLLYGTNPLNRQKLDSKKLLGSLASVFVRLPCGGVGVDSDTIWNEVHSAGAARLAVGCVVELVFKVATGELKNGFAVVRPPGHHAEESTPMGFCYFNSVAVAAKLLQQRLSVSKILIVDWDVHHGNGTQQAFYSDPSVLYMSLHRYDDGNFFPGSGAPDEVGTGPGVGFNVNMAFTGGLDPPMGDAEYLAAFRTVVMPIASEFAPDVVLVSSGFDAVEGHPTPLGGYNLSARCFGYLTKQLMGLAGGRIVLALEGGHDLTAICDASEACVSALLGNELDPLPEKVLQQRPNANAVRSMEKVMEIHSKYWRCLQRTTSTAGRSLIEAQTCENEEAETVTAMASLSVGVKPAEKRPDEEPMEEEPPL
Histone deacetylase 8, sequence (Q9BY41 whole entry): as the sequence (Q9BY41 whole entry, looked up) above

In the case of `Nc1cc(F)ccc1NC(=O)c1ccc(CNC(=O)/C=C2\NC(=O)c3ccccc32)cc1`, the IC50 [1] is reported as 65.1 nM, the IC50 [2] is reported as 112 nM and the IC50 [3] is reported as 1080 nM. The inhibition [4] was “inactive”, the IC50 [5] was 950 nM and the IC50 [6] was 432 nM. The Ratio IC50 [7] was 17, the “Ratio IC50” value [8] was 5 and the “Ratio IC50” value [9] was 2.5. The inhibition [10] was “Dose-dependent effect”, the inhibition of growth at 10 µM [11] was 61.6% and the inhibition of growth at 10 µM [12] was 11.7%. For the same compound, the inhibition of growth at 10 µM [13] was 29.9%, the inhibition of growth at 10 µM [14] was 58.6% and the inhibition of growth at 10 µM [15] was 30.2%. For the same compound, the inhibition of growth at 10 µM [16] was 27.8%, the inhibition of growth at 10 µM [17] was 40.4% and the inhibition of growth at 10 µM [18] was 40.1%. For the same compound, the inhibition of growth at 10 µM [19] was 72.3%, the inhibition of growth at 10 µM [20] was 47.1% and the inhibition of growth at 10 µM [21] was 7.02%. For the same compound, the inhibition of growth at 10 µM [22] was 16.2%, the inhibition of growth at 10 µM [23] was 30.6% and the inhibition of growth at 10 µM [24] was 42%. The inhibition of growth at 10 µM [25] was 18%, the inhibition of growth at 10 µM [26] was 29.5% and the inhibition of growth at 10 µM [27] was 9.71%. It also gave a microsomal CLint at 1 µM [28] of 6.92 µL/min/mg and a half-life [29] of 1.3 h.

Source: ChEMBL document CHEMBL4387704, “Design, synthesis and biological evaluation of novel isoindolinone derivatives as potent histone deacetylase inhibitors” (Eur J Med Chem, 2019)
